For eight compounds, Ki results are on record in ChEMBL document CHEMBL4004881, “Perfluorinated hydroxamic acids are potent and selective inhibitors of HDAC-like enzymes from Pseudomonas aeruginosa” (Bioorg Med Chem Lett, 2017).

One assay concerns the target T1, Histone deacetylase 7 (Homo sapiens, UniProt Q8WUI4).
T1 sequence (Q8WUI4 whole entry): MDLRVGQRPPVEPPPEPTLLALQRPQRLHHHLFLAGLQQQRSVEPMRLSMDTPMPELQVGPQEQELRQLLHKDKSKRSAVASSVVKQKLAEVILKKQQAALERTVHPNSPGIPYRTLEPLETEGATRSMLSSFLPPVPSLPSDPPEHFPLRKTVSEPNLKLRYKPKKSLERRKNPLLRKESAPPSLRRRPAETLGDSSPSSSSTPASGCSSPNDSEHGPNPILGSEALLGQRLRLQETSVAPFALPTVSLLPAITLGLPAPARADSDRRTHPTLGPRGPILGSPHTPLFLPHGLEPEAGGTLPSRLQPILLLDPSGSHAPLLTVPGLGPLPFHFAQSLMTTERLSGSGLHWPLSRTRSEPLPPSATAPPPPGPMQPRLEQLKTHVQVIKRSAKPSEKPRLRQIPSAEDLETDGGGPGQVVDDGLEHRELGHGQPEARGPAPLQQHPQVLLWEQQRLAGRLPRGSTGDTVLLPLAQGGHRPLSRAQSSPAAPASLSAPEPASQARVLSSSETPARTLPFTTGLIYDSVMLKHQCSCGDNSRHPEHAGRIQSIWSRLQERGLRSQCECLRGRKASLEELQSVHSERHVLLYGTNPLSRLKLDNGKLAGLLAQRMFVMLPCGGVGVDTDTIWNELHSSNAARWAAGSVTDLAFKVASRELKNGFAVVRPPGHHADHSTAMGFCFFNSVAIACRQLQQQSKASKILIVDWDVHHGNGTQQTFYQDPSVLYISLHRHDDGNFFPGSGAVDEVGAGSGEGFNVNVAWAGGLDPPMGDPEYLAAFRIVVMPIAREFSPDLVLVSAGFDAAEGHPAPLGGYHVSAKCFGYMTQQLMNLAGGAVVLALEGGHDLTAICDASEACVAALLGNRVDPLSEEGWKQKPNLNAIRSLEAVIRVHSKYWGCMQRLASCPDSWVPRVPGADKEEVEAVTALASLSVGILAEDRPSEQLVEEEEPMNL
Description: Inhibition of human HDAC7 using Boc-Lys(trifluoroacetyl)-AMC as substrate preincubated for 30 mins followed by substrate addition measured after 60 mins by trypsin-based fluorescence assay. The method in brief: (§1)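 Boc-Lys(trifluoroacetyl)-AMC served as substrate in a fluorogenic activity assay. Trypsin was added after a 30 min incubation to release the fluorescent dye from the deacetylated product. IC50 values came from 10-point ligand dose-response curves and were converted to Ki by the Cheng-Prusoff relation.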

Assay [1] concerns the target T2, Protein deacetylase HDAC6 (Homo sapiens, UniProt Q9UBN7).
T2 sequence (Q9UBN7 whole entry): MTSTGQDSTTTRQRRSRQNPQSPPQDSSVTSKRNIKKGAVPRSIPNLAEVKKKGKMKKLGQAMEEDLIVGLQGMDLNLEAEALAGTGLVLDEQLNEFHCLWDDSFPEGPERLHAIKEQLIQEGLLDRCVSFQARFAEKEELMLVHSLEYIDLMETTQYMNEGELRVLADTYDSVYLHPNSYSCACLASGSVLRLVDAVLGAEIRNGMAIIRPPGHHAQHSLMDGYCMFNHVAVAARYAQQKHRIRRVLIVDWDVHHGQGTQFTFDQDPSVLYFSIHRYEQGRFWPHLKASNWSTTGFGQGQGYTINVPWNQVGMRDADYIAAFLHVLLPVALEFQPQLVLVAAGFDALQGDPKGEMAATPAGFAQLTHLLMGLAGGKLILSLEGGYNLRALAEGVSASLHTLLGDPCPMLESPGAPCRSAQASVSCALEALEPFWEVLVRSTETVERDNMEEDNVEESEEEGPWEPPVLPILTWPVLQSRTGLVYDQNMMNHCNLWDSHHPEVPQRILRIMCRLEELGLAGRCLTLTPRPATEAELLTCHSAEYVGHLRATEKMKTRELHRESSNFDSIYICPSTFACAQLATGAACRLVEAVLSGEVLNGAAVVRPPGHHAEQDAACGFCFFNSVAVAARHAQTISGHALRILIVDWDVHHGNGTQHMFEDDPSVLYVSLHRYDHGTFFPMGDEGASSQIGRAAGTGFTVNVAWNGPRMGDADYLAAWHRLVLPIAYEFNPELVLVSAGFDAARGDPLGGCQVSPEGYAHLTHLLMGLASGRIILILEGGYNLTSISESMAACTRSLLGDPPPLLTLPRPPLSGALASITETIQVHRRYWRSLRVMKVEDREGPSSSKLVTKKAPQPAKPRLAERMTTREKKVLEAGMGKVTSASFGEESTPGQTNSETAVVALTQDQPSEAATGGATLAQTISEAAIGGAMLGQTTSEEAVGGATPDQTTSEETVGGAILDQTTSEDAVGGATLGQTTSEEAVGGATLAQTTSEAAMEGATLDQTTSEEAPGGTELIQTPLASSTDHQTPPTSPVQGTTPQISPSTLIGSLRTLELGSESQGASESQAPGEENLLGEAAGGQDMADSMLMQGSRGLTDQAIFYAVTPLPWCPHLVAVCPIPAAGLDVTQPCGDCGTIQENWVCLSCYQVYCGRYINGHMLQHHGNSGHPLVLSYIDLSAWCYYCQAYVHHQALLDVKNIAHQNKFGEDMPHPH
Description: Inhibition of human HDAC6 using Boc-Lys(Ac)-AMC as substrate preincubated for 30 mins followed by substrate addition measured after 60 mins by trypsin-based fluorescence assay. In outline:
(§2)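 Fluorogenic deacetylase assay with Boc-Lys(Ac)-AMC substrate. After a 30 min incubation, trypsin was added to convert the deacetylated substrate to the fluorescent dye.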

A short description of assay [2]: Inhibition of Pseudomonas aeruginosa PA0321 using Boc-Lys(trifluoroacetyl)-AMC as substrate preincubated for 30 mins followed by substrate addition measured after 60 mins by trypsin-based fluorescence assay.
For another assay, the target named is T3, Histone deacetylase 8 (Homo sapiens, UniProt Q9BY41).
T3 sequence (Q9BY41 whole entry): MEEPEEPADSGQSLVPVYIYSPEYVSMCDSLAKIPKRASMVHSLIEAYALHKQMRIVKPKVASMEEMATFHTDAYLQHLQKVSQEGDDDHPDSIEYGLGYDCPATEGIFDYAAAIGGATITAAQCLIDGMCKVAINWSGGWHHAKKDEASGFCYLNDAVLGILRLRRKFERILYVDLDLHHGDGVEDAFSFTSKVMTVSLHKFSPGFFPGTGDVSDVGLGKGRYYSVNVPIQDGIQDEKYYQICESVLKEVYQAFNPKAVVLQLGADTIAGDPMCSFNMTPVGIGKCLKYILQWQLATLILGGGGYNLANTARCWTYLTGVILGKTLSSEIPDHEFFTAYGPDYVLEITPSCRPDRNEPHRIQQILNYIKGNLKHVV
Briefly: Inhibition of human HDAC8 using Boc-Lys(trifluoroacetyl)-AMC as substrate preincubated for 30 mins followed by substrate addition measured after 60 mins by trypsin-based fluorescence assay. The method in brief: as §1

The next assay concerns the target Histone deacetylase 4 (Homo sapiens, UniProt P56524). Description: Inhibition of human HDAC4 using Boc-Lys(trifluoroacetyl)-AMC as substrate preincubated for 30 mins followed by substrate addition measured after 60 mins by trypsin-based fluorescence assay.
The target in another assay is Histone deacetylase 5 (Homo sapiens, UniProt Q9UQL6). Description: Inhibition of human HDAC5 using Boc-Lys(trifluoroacetyl)-AMC as substrate preincubated for 30 mins followed by substrate addition measured after 60 mins by trypsin-based fluorescence assay.
Assay [3] in a line: Inhibition of Bordetella HDAH using Boc-Lys(trifluoroacetyl)-AMC as substrate preincubated for 30 mins followed by substrate addition measured after 60 mins by trypsin-based fluorescence assay. In outline:
(§3)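 Bacterial HDAH activity was measured by a fluorogenic assay in which the deacetylated substrate is converted to fluorescent dye by trypsin. Ki was calculated via Cheng-Prusoff from IC50 values, which were fitted to dose-response curves spanning 10 ligand concentrations.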

Another assay concerns the target Histone deacetylase 1 (Homo sapiens, UniProt Q13547). Description: Inhibition of human HDAC1 using Boc-Lys(Ac)-AMC as substrate preincubated for 30 mins followed by substrate addition measured after 60 mins by trypsin-based fluorescence assay. In outline:
as §2

Assay [4] in a line: Inhibition of Pseudomonas aeruginosa PA1409 using Boc-Lys(trifluoroacetyl)-AMC as substrate preincubated for 30 mins followed by substrate addition measured after 60 mins by trypsin-based fluorescence assay.
Assay [5] in a line: Inhibition of Alcaligenes HDAH using Boc-Lys(trifluoroacetyl)-AMC as substrate preincubated for 30 mins followed by substrate addition measured after 60 mins by trypsin-based fluorescence assay. The method in brief:
as §3

Assay [6] is described as follows: Inhibition of Pseudomonas aeruginosa PA3774 using Boc-Lys(trifluoroacetyl)-AMC as substrate preincubated for 30 mins followed by substrate addition measured after 60 mins by trypsin-based fluorescence assay.

Sequence of Histone deacetylase 5 (Q9UQL6 whole entry): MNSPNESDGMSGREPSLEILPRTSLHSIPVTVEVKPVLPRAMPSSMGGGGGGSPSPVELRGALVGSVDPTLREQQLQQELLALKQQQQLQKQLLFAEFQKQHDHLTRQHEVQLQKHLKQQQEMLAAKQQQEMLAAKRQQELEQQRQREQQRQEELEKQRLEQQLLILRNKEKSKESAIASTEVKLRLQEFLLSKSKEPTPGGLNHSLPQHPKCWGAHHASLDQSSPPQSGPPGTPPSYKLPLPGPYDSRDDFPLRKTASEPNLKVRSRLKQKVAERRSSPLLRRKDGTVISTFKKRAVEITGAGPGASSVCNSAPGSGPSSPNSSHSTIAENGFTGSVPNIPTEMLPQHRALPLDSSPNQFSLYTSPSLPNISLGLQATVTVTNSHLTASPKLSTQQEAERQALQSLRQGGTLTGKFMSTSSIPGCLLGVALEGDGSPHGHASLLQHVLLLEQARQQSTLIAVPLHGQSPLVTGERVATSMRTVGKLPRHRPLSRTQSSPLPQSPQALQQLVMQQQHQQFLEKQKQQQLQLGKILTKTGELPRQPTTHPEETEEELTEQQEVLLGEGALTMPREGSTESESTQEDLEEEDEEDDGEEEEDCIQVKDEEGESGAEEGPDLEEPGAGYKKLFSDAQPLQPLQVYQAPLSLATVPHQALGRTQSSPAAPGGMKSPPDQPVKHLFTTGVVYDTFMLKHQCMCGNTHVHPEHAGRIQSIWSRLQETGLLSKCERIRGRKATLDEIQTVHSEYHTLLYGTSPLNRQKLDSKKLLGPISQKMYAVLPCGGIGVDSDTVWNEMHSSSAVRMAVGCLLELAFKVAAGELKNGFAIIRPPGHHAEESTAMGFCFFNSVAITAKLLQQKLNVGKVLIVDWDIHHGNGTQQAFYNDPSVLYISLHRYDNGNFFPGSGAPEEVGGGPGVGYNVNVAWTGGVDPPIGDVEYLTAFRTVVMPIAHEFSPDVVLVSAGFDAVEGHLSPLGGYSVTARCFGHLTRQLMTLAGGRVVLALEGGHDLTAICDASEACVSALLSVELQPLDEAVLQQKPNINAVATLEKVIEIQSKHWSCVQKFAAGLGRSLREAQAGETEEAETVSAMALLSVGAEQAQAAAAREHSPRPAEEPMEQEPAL
Sequence of Histone deacetylase 4 (P56524 whole entry): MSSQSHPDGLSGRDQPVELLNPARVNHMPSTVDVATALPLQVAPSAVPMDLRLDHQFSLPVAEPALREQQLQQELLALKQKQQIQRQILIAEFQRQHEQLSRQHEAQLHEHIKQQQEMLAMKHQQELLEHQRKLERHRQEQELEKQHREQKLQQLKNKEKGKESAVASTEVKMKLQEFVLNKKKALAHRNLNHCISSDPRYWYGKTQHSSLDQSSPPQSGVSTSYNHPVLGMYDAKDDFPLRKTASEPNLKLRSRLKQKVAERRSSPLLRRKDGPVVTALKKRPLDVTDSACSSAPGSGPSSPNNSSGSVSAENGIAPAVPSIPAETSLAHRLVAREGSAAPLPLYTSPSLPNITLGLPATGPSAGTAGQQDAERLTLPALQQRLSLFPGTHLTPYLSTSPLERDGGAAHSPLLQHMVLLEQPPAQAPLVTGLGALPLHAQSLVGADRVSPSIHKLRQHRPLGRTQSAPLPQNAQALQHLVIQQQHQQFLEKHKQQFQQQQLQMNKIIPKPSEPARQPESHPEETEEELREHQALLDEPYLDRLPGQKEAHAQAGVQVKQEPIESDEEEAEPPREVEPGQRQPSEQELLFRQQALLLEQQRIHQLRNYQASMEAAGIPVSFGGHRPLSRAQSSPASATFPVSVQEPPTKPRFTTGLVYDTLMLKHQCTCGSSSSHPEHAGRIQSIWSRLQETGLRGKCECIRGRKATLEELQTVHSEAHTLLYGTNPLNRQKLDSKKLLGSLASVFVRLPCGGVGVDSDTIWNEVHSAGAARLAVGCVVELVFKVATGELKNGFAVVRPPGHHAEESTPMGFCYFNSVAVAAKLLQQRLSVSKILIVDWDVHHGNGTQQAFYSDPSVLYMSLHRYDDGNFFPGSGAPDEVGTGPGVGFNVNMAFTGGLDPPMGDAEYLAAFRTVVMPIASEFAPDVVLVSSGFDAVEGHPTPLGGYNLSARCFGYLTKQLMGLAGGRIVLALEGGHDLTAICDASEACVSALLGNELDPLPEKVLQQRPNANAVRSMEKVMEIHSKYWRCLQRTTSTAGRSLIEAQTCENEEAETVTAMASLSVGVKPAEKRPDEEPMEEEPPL
Sequence of Histone deacetylase 1 (Q13547 whole entry): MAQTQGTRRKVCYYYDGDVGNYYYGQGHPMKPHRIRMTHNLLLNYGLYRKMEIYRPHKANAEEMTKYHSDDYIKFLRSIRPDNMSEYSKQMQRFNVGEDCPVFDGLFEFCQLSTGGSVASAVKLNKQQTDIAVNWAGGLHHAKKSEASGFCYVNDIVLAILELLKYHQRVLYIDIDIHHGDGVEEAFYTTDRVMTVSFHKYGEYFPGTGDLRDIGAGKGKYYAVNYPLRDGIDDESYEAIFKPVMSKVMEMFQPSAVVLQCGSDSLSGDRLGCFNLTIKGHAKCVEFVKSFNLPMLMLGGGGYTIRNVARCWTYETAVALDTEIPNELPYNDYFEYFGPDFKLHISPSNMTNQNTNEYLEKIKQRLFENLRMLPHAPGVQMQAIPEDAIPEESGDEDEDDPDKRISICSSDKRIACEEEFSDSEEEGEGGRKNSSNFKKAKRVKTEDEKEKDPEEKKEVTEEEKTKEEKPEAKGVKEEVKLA

One may read the Ki as a measure of affinity in units of concentration, obtained from inhibition or displacement. A high value points to lower affinity. Take `Cc1ccc(NC(=O)C(F)(F)C(F)(F)C(F)(F)C(F)(F)C(F)(F)C(F)(F)C(=O)NO)cc1C`: the Ki at Histone deacetylase 7 was 2.5 µM; in assay [1] it was 20 µM; in assay [2], 1.6 µM; at Histone deacetylase 8 it was 8.4 µM; at Histone deacetylase 4, greater than 50 µM; at Histone deacetylase 5 it was greater than 50 µM. Further, the inhibitory constant (Ki) in [3] came out at 0.11 µM; at Histone deacetylase 1, 7 µM; in [4], 5.8 µM; in [5] it was 0.11 µM; in assay [6] it was 0.1 µM.
Turning to `CN(C)c1ccc(NC(=O)C(F)(F)C(F)(F)C(F)(F)C(F)(F)C(F)(F)C(F)(F)C(=O)NO)cc1`, the Ki (on Histone deacetylase 7; in assay [1]; in assay [2]; on Histone deacetylase 8; on Histone deacetylase 4; on Histone deacetylase 5) was greater than 50 µM throughout. The Ki in [3] is greater than 50 µM; at Histone deacetylase 1, greater than 50 µM; in assay [4], greater than 50 µM; in assay [5] it was greater than 50 µM; in assay [6] it was 2.7 µM.
Take `O=C(NO)C(F)(F)C(F)(F)C(F)(F)C(F)(F)C(F)(F)C(F)(F)C(=O)Nc1ccc(F)cc1`: the Ki at Histone deacetylase 7 was greater than 50 µM; in assay [1], greater than 50 µM; in assay [2] it was 0.49 µM; on Histone deacetylase 8 it was greater than 50 µM; on Histone deacetylase 4, greater than 50 µM; on Histone deacetylase 5, greater than 50 µM. Also, the inhibition constant Ki in [3] was 0.33 µM; at Histone deacetylase 1, greater than 50 µM; in assay [4] it was greater than 50 µM; in assay [5], 0.33 µM; in assay [6] it was 0.46 µM.
As for `Cc1ccccc1NC(=O)C(F)(F)C(F)(F)C(F)(F)C(F)(F)C(F)(F)C(F)(F)C(=O)NO`, the inhibitory constant (Ki) at Histone deacetylase 7 was greater than 50 µM; in assay [1] it was greater than 50 µM; in [2], 84 µM; on Histone deacetylase 8, greater than 50 µM; at Histone deacetylase 4 it was greater than 50 µM; at Histone deacetylase 5, greater than 50 µM. In addition, the Ki was 0.62 µM in assay [3]; greater than 50 µM on Histone deacetylase 1; greater than 50 µM in assay [4]; 0.62 µM in [5]; 0.16 µM in [6].
In the case of `O=C(NO)C(F)(F)C(F)(F)C(F)(F)C(F)(F)C(F)(F)C(F)(F)C(=O)Nc1cccc(Cl)c1`, the Ki was greater than 50 µM on Histone deacetylase 7; greater than 50 µM in assay [1]; 0.073 µM in assay [2]; greater than 50 µM at Histone deacetylase 8; greater than 50 µM at Histone deacetylase 4; greater than 50 µM at Histone deacetylase 5. In addition, the Ki in [3] is 0.17 µM; on Histone deacetylase 1, greater than 50 µM; in assay [4], 11 µM; in [5], 0.17 µM; in assay [6], 0.046 µM.
In the case of `COc1ccc(NC(=O)C(F)(F)C(F)(F)C(F)(F)C(F)(F)C(F)(F)C(F)(F)C(=O)NO)cc1`, the Ki on Histone deacetylase 7 is greater than 50 µM; in assay [1] it was greater than 50 µM; in assay [2], 0.37 µM; at Histone deacetylase 8, greater than 50 µM; on Histone deacetylase 4, greater than 50 µM; at Histone deacetylase 5, greater than 50 µM. Also, the Ki in [3] is 0.18 µM; at Histone deacetylase 1, greater than 50 µM; in assay [4] it was greater than 50 µM; in assay [5], 0.18 µM; in assay [6], 1.2 µM.
Take `Cc1cccc(NC(=O)C(F)(F)C(F)(F)C(F)(F)C(F)(F)C(F)(F)C(F)(F)C(=O)NO)c1`: the Ki at Histone deacetylase 7 is greater than 50 µM; in assay [1] it was greater than 50 µM; in assay [2], 0.27 µM; at Histone deacetylase 8 it was greater than 50 µM; on Histone deacetylase 4 it was greater than 50 µM; at Histone deacetylase 5, greater than 50 µM. Moreover, the Ki in assay [3] was 0.45 µM; on Histone deacetylase 1, greater than 50 µM; in [4], 11 µM; in assay [5], 0.45 µM; in assay [6], 0.092 µM.
For `O=C(NO)C(F)(F)C(F)(F)C(F)(F)C(F)(F)C(F)(F)C(F)(F)C(=O)Nc1ccccc1Cl`, the Ki on Histone deacetylase 7 is greater than 50 µM; in assay [1], greater than 50 µM; in assay [2], 0.8 µM; on Histone deacetylase 8 it was greater than 50 µM; on Histone deacetylase 4, greater than 50 µM; on Histone deacetylase 5, greater than 50 µM. Besides, the Ki is 0.24 µM in assay [3]; greater than 50 µM at Histone deacetylase 1; greater than 50 µM in [4]; 0.24 µM in [5]; 0.16 µM in [6].
